Sampled rows, rich in hits. Any-hit rate of the full collection: about 5%.
XBP1 UPR activ: activators of adaptive arm of unfolded protein response (XBP1) | CHO-XBP1 luciferase reporter, IRE1-XBP1 UPR activation, luminescence; percent of tunicamycin response, DMSO as zero | 0.33% of 330,000 active | activation, % at 20 µM | AID 463104;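 active = versus positive control, 20 µM dose yields 30% or more activation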;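 note: 100% = tunicamycin at 10 µg/mL and 0% = DMSO only wells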
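assay system = CHO-XBP1 luciferase reporter cells | amount = 1000 cells/well | buffer or medium = F12 plus 10% FBS | compound dosing = single point, 20 µM final compound, 1% DMSO | incubation = 16-18 h cell attachment at 37 °C, then 6 h compound exposure | detection = Steady-Glo luminescence read | controls = tunicamycin 10 µg/mL and vehicle-only wells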
T cruzi repl: blocks replication of Trypanosoma cruzi | T. cruzi beta-gal in NIH3T3, luminescence, 90 h | inhibition, % (test concentration not listed) | 1.4% of 300,000 active;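 active = mean inhibition across valid replicates above about 55%, limit read from the data; inconclusive = mean below that limit but half or more replicates reach it; inactive = mean below it, under half of replicates reach it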;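 note: signal also drops with host cell toxicity which is not excluded here; 0% = plate median of DMSO wells and 100% = zero luminescence signal; higher percent means less beta-gal luminescence so fewer parasites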
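Assay system: NIH/3T3 fibroblasts plus reporter T. cruzi. Amount: NIH/3T3 cells, 5,000 per well. Buffer or medium: DMEM, 2% fetal bovine serum. Doses: compound pinned at 50 nL/well, DMSO. Schedule: ≥90 h infection period, 3 h prior cell attachment. Signal: luminescent β-galactosidase signal after 60 min lysis. Read-out: parasite load inhibition, %.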
Beta cell apopt: beta cell apoptosis inhibition; 0.8% of 300,000 active; INS-1E cytokine-induced death, ATP luminescence, 48 h; percent of positive-control rescue, neutral wells zero; protection from apoptosis, % (test concentration not listed);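 active = Every replicate reaches about 75%, or at least half do and their mean reaches it too, limit read from the data; inconclusive = At least half of replicates reach the limit but their mean does not; inactive = Under half of replicates reach the limit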;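 note: 0% = cytokine-treated negative control wells and 100% = positive control rescue; higher means more ATP so stronger rescue from cytokine killing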
CSC inhib: blocks cancer stem cells; cancer stem cell-like cells viability, luminescence; 1.1% of 300,000 active; AID 2717; inhibition, % at 7.5 µM; in the data active = inhibition above about 75%; inconclusive = no clear call, values can overlap the other calls; tested in HMLE shEcad cells
UPR CHOP act: apoptotic UPR (CHOP) activation; activation, % at 10 µM; 0.34% of 330,000 active; CHO-CHOP luciferase reporter, luminescence; percent of tunicamycin response over DMSO baseline;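 active = at 10 µM dose, activation of 40% or more, normalized to positive control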;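 note: 100% = tunicamycin at 10 µg/mL and 0% = DMSO alone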
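Evaluation: % reporter activation, DMSO baseline versus tunicamycin full activation; System: CHO-CHOP luciferase reporter cell line; Input: 500 cells/well; Incubation: 6 h compound treatment, 37 °C; Measured by: Steady-Glo luciferase luminescence; Dosing: one dose, 10 µM in 0.5% DMSO; Buffer or medium: F12 medium, 10% FBS; Benchmarks: positive tunicamycin 10 µg/mL, negative DMSO alone.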
Mdm2-MdmX inh: human Mdm2/MdmX binding inhibition. inhibition, % at 8 µM. SaOS-2 split-luciferase Mdm2/MdmX complementation, luminescence. 3% of 330,000 active. O15151+Q00987;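 active = inhibition of at least 50% at 8 µM in the primary screen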
* marks the source's active call; other numbers are inactive results; ? = inconclusive; nt = not tested or not shown.

SMILES	XBP1 UPR activ	T cruzi repl	Beta cell apopt	CSC inhib	UPR CHOP act	Mdm2-MdmX inh
Cc1ccc(NC(=O)CCN2C(=O)NC3(CCCC3)C2=O)c(C)c1	0	nt	nt	nt	-1	-7
CCOC(=O)C(=O)NNc1ccc(C)cc1	-3	?	-8	102*	-2	-7
CC(C)(C)c1ccc(O)c(O)c1	-1	nt	-7	86*	1	37
O=C(C1=C[C@H](c2ccc(C(F)(F)F)cc2)C[C@H](OCc2ccc(CO)cc2)O1)N1CCN(Cc2ccc3c(c2)OCO3)CC1	3	65*	14	80*	6	45
O=C(Nc1ccc(Cl)c(S(=O)(=O)N2CCOCC2)c1)[C@@H]1CCCN1C(=O)c1cccs1	-3	nt	-2	nt	0	16
COc1ccc(OC)c(CNc2ccc3c(c2)CCC3)c1	-3	70*	-9	-10	3	-2
Cc1c(C(=O)O)sc(S(=O)(=O)N2CCN(C(=O)CCc3ccccc3)CC2)c1C(=O)O	1	nt	nt	nt	-1	4
CCOc1cc(/C=C2\N=C(SC(C)C(N)=O)N(c3ccc(OC(F)F)cc3)C2=O)ccc1O (centres undefined)	0	-15	17	103*	4	22
CC(C)(C)C(=O)Cn1ncc(Cl)c(Cl)c1=O	nt	-4	nt	nt	nt	nt
CN1/C(=C/C(=S)NC(=O)C2(C)CC2(Cl)Cl)C(C)(C)c2ccccc21 (centres undefined)	-1	55*	49	9	0	35
Cc1cccc(NC(=O)COc2ccccc2C(=O)NC(C)c2ccccc2)c1 (centres undefined)	-6	27	10	-2	0	28
CCCCC(c1nnnn1CCOC)N1CCN(c2cccc(OC)c2)CC1 (centres undefined)	nt	13	nt	nt	nt	nt
CCc1cccc(N=c2c([N+](=O)[O-])nn(-c3ccc(Cl)cc3)n2O)c1	4	51	2	nt	0	8
CCn1c2ccccc2c2nnc(SCC(=O)Nc3c(C)n(C)n(-c4ccccc4)c3=O)nc21	-1	9	-9	-12	2	19
COc1cccc(/C=N/NC(=O)c2cccc([N+](=O)[O-])c2)c1OS(=O)(=O)c1ccccc1	-1	6	2	-17	-1	6
COc1ccc(-c2cc(-c3ccccc3)c(C#N)c(SCC(=O)Nc3ncc(C)s3)n2)cc1	1	56*	nt	nt	0	27
Cc1ccc(Cn2ccc(NC(=O)c3cc(-c4ccc(Cl)cc4)on3)n2)cc1	-1	-3	-10	-12	0	-12
CC(c1ccon1)N(C)C(=O)CCc1nnc(C2(c3ccc(Cl)cc3)CCC2)o1 (centres undefined)	1	4	-1	-5	1	-24
O=C(CN1CCN(C/C=C/c2ccccc2)CC1)NC(=O)NC1CCCCC1	-1	?	3	16	2	-21
COc1ccc(N2CCN(C(CNS(=O)(=O)c3cc(F)ccc3F)c3cccnc3)CC2)cc1 (centres undefined)	-4	70*	2	13	0	25
COc1cc(CN2CCCC(C(=O)c3ccccc3SC)C2)cc(OC)c1 (centres undefined)	1	68*	-2	19	-2	13
CSc1ccccc1C(=O)Nc1cc(C)ccc1C	1	4	-15	78*	-2	28
COc1ccc(OC)c(NC(=O)COC(=O)CN2C(=O)NC3(CCCC3)C2=O)c1	0	nt	-8	nt	-1	-12
Cn1cc(CN2CCCC(C(=O)c3ccc(-c4ccccc4)cc3)C2)cn1 (centres undefined)	1	?	0	10	-2	6
COc1ccc(-n2cc(-c3ccc(C)cc3)[n+]3c2SCC3)cc1	-2	59*	113*	25	2	29
SMILES	XBP1 UPR activ	T cruzi repl	Beta cell apopt	CSC inhib	UPR CHOP act	Mdm2-MdmX inh
CC(=O)OCCN1C(=O)c2cccc3cc([N+](=O)[O-])cc(c23)C1=O	-4	73*	10	17	0	17
CCCOc1ccc(Br)cc1CSC(=N)N	1	6	99*	26	5	34
O=C(c1ccc([N+](=O)[O-])cc1[N+](=O)[O-])N1CCc2ccccc21	-8	58*	2	25	1	12
CCOc1ccc(CN2CCN(Cc3cc4ccccc4[nH]3)CC2CCO)cc1 (centres undefined)	nt	60*	nt	nt	nt	nt
CCCC(c1nnnn1CS(=O)(=O)c1ccc(C)cc1)N1CCN(c2ccccc2)CC1 (centres undefined)	-4	16	nt	-21	-1	18
CSc1ccc(CNC(=O)CCn2ccc3cc(S(=O)(=O)N4CCCC4)ccc32)cc1	-4	5	2	-11	1	33
NS(=O)(=O)c1ccc(NC2=CC(=O)C(=O)c3ccccc32)cc1	10	9	64	61	16	30
Oc1cccc(/C=C/c2ccc3cccc(O)c3n2)c1	7	-22	16	87*	1	-91
CSc1cccc(CN2CCCC(CO)(Cc3cccc(Cl)c3)C2)c1 (centres undefined)	2	62*	9	31	0	20
COc1cc(OC)cc(C(=O)Nc2cccc3cccnc23)c1	-2	1	16	-16	0	12
COc1ccc(-c2c3c(cc4ncn(Cc5ccccc5)c24)COC3=O)cc1	0	nt	17	-13	1	11
O=[N+]([O-])c1ccc(Sc2cccc3cccnc23)cc1	7	-1	3	-16	2	23
CCN1CCN(c2ccc(S(=O)(=O)N3CCCCC3)cc2NC(=O)COc2ccccc2)CC1	-2	58*	nt	-6	1	30
O=C(CCN1C(=O)/C(=C\c2cccc(Br)c2)SC1=S)NCCCN1CCOCC1	1	18	-8	nt	0	21
CC(C)(C)OC(=O)NCC(=O)NNC(=O)C(C(=O)OCc1ccccc1)c1ccccc1 (centres undefined)	-1	nt	-1	6	-2	3
CCN(CC(=O)Nc1ccc(OC)cc1)C(=O)c1ccc(N2CCCC2=O)cc1	0	nt	-7	nt	0	-23
CC1CN(CC(O)COC(c2ccc(Cl)cc2)c2ccc(Cl)cc2)CC(C)O1 (centres undefined)	-8	29	106*	26	-1	0
O=C(Cc1ccc2c(c1)OCCO2)c1c(O)cc(O)cc1O	-1	3	-7	22	4	26
CN1CCN(CC(O)COC(c2ccccc2)c2ccccc2)CC1 (centres undefined)	2	61*	-2	nt	1	-9
O=C(C1CCC(=O)N1Cc1ccccc1Cl)N1CCN(c2ccc(F)cc2)CC1 (centres undefined)	-6	-6	-5	-8	1	-14
